Data published in ChEMBL document CHEMBL1150789, “Antiplasmodial activity of aryltetralone lignans from Holostylis reniformis” (Antimicrob Agents Chemother, 2007).

Legend:
[1] = Toxicity against human HepG2A16 cells assessed as cell death at 450 ug/ml by MTT method; format: cell-based
Plasmodium falciparum = assay: Antiplasmodial activity growth inhibition of chloroquine-resistant Plasmodium falciparum BHz 26/86 after 72 hrs; format: functional, organism-based; conditions: BHz 26/86, 72 h
Summary of the method: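 Chloroquine-resistant Amazon isolate in continuous culture on human AB+ or A+ erythrocytes, RPMI 1640 + 10% human serum. Sorbitol-synchronized trophozoites at 1–2% parasitemia, 2.5% hematocrit. Compounds in 0.02% Tween 20, tested at 0.02 to 20 μM, 37°C. Growth inhibition versus drug-free control from blinded smear reading. IC50/IC90 by linear interpolation. Triplicate, three repeats.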

Structure (SMILES): COc1cc2c(cc1OC)[C@@H](c1ccc3c(c1)OCO3)[C@H](C)[C@H](C)C2=O
- Activity [1]: 30%
- IC50 (Plasmodium falciparum): > 140000 nM
- IC90 (Plasmodium falciparum): > 140000 nM

Structure (SMILES): COc1cc2c(cc1OC)[C@@H](c1ccc3c(c1)OCO3)[C@@H](C)[C@H](C)C2=O
- Activity [1]: 30%
- IC50 (Plasmodium falciparum): 260 nM
- IC90 (Plasmodium falciparum): 3350 nM

Structure (SMILES): COc1ccc([C@@H]2c3cc(OC)c(OC)cc3C(=O)[C@@H](C)[C@@H]2C)cc1OC
- Activity [1]: 30%
- IC50 (Plasmodium falciparum): 320 nM
- IC90 (Plasmodium falciparum): 4600 nM

Structure (SMILES): COc1ccc([C@@H]2c3cc(OC)c(OC)cc3C(=O)[C@H](C)[C@H]2C)cc1OC
- Activity [1]: 30%
- IC50 (Plasmodium falciparum): 200 nM
- IC90 (Plasmodium falciparum): 3000 nM

Structure (SMILES): COc1ccc([C@@H]2c3cc(OC)c(OC)cc3C(=O)[C@@H](C)[C@H]2C)cc1OC
- Activity [1]: 30%
- IC50 (Plasmodium falciparum): 630 nM
- IC90 (Plasmodium falciparum): 2610 nM

Structure (SMILES): COc1ccc([C@@H]2c3cc4c(cc3C(=O)[C@@H](C)[C@H]2C)OCO4)cc1OC
- Activity [1]: 30%
- IC50 (Plasmodium falciparum): 8000 nM
- IC90 (Plasmodium falciparum): 19700 nM

Structure (SMILES): CCN(CC)CCCC(C)Nc1ccnc2cc(Cl)ccc12 (centres undefined) [CHLOROQUINE]
- IC90 (Plasmodium falciparum): 700 nM
